# Data reported in ChEMBL document CHEMBL3608288, “Novel Chalcone-Thiazole Hybrids as Potent Inhibitors of Drug Resistant Staphylococcus aureus” (ACS Med Chem Lett, 2015).
# Active and inactive are the calls of the source. The rule behind the calls is not given here.
# Key:
# Escherichia coli = assay: Antibacterial activity against Escherichia coli ATCC 9637 after 16 hrs by microtiter broth dilution method; format: functional; conditions: W
# Pseudomonas aeruginosa = assay: Antibacterial activity against Pseudomonas aeruginosa ATCC BAA-427 after 16 hrs by microtiter broth dilution method; format: functional; conditions: ATCC BAA-427, 16 h
# Staphylococcus aureus [1] = assay: Antibacterial activity against Staphylococcus aureus ATCC 25923 after 16 hrs by microtiter broth dilution method; format: functional; conditions: ATCC 25923, 16 h
# Staphylococcus aureus [2] = assay: Antibacterial activity against methicillin-resistant Staphylococcus aureus ATCC 700699 after 16 hrs by microtiter broth dilution method; format: functional; conditions: ATCC 700699, 16 h
# Staphylococcus aureus [3] = assay: Antibacterial activity against […] Staphylococcus aureus ATCC 29213 after 16 hrs by microtiter broth dilution method; format: functional; conditions: ATCC 29213, 16 h
# Staphylococcus aureus [4] = assay: Antibacterial activity against methicillin/gentamicin-resistant Staphylococcus aureus ATCC 33592 after 16 hrs by microtiter broth dilution method; format: functional; conditions: ATCC 33592, 16 h
# Klebsiella pneumoniae = assay: Antibacterial activity against Klebsiella pneumoniae ATCC 27736 after 16 hrs by microtiter broth dilution method; format: functional; conditions: ATCC 27736, 16 h
# Candida albicans = assay: Antifungal activity against Candida albicans after 16 hrs by microtiter broth dilution method; format: functional
# Cryptococcus neoformans = assay: Antifungal activity against Cryptococcus neoformans after 16 hrs by microtiter broth dilution method; format: functional
# Sporothrix schenckii = assay: Antifungal activity against Sporothrix schenckii after 16 hrs by microtiter broth dilution method; format: functional
# [5] = tested on: Trichophyton mentagrophytes; assay: Antifungal activity against Trichophyton mentagrophytes after 16 hrs by microtiter broth dilution method; format: functional
# Aspergillus fumigatus = assay: Antifungal activity against Aspergillus fumigatus after 16 hrs by microtiter broth dilution method; format: functional
# Candida parapsilosis = assay: Antifungal activity against Candida parapsilosis ATCC 22019 after 16 hrs by microtiter broth dilution method; format: functional; conditions: Lodderomyces parapsilosis, ATCC 22019, 16 h
# L929 [6] = assay: Cytotoxicity against mouse L929 cells assessed as cell viability at <= MIC by MTT assay; format: cell-based
# Outline: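 Mouse fibroblast L929 cells were exposed to the compound. Viability was read by MTT conversion to blue formazan, measured at 550 nm.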
# L929 [7] = assay: Cytotoxicity against mouse L929 cells assessed as induction of morphological changes at 1 x MIC after 24 hrs by Giemsa staining-based phase contrast microscopic analysis; format: cell-based; conditions: l929, 24 h
# Outline: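 L929 fibroblasts were incubated with the compound for 24 h, then Giemsa-stained. Morphology was compared with untreated control cells under phase contrast microscopy for appearance, transparency and attachment to the well surface.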
# Staphylococcus aureus [8] = assay: Antibacterial activity against […] Staphylococcus aureus ATCC 29213 assessed as reduction in log10CFU at 1x MIC and 10x MIC measured at 24 hrs relative to control; format: functional
# Outline: (§1)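 Aliquots were taken at regular time points and plated for CFU counts. Reduction in log10 CFU was taken against a no-drug control.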
# Staphylococcus aureus [9] = assay: Antibacterial activity against […] Staphylococcus aureus ATCC 29213 assessed as reduction in log10CFU measured at 24 hrs; format: functional, organism-based; outline: as §1
# Staphylococcus aureus [10] = assay: Antibacterial activity against […] Staphylococcus aureus ATCC 29213 in neutropenic BALB/C mouse septicemia model assessed as increase in mouse survival at 15 mg/kg, ip administered twice at 3 hrs interval; format: functional, organism-based
# Staphylococcus aureus [11] = assay: Antibacterial activity against […] Staphylococcus aureus ATCC 29213 in neutropenic BALB/C mouse septicemia model assessed as reduction in bacterial burden in spleen at 15 mg/kg, ip administered twice at 3 hrs interval measured after 24 hrs; format: functional, organism-based
# Outline: (§2)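 BALB/c mice were made neutropenic with cyclophosphamide (150 mg/kg) and then infected intraperitoneally with S. aureus ATCC 29213. From 3 h post-infection, compound was injected at 15 mg/kg twice, 3 h apart. At 24 h, spleen, kidney and liver were crushed and plated on TH plates for CFU. Data from three independent experiments were pooled; P by ANOVA on ranks.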
# Staphylococcus aureus [12] = assay: Antibacterial activity against […] Staphylococcus aureus ATCC 29213 in neutropenic BALB/C mouse septicemia model assessed as reduction in bacterial burden in liver at 15 mg/kg, ip administered twice at 3 hrs interval measured after 24 hrs; format: functional, organism-based; outline: as §2
# Staphylococcus aureus [13] = assay: Antibacterial activity against […] Staphylococcus aureus ATCC 29213 in neutropenic BALB/C mouse septicemia model assessed as reduction in bacterial burden in kidney at 15 mg/kg, ip administered twice at 3 hrs interval measured after 24 hrs; format: functional, organism-based; outline: as §2
# [14] = Hemolytic activity in human RBC at 100 ug/ml after 1 hr; conditions: erythrocyte
smiles,measurement,setting,value
COc1ccc(-c2csc(/N=C/c3cc(/C=C/C(=O)c4ccc(C)cc4)cc(C(C)(C)C)c3O)n2)cc1OC,MIC,Escherichia coli,> 92.5 µM
same,MIC,Pseudomonas aeruginosa,> 92.5 µM
same,MIC,Staphylococcus aureus [1],5.8 µM
same,MIC,Staphylococcus aureus [2],11.6 µM
same,MIC,Staphylococcus aureus [3],5.8 µM
same,MIC,Staphylococcus aureus [4],1.4 µM
same,MIC,Klebsiella pneumoniae,> 92.5 µM
same,MIC,Candida albicans,> 92.5 µM
same,MIC,Cryptococcus neoformans,> 92.5 µM
same,MIC,Sporothrix schenckii,> 92.5 µM
same,MIC,[5],> 92.5 µM
same,MIC,Aspergillus fumigatus,> 92.5 µM
same,MIC,Candida parapsilosis,> 92.5 µM
same,Activity,L929 [6],Non-toxic
same,Activity,L929 [7],Non-toxic
same,Activity,Staphylococcus aureus [8],10 log10CFU/ml
same,Activity,Staphylococcus aureus [9],Dose-dependent effect
same,Activity,Staphylococcus aureus [10],Active
same,Activity,Staphylococcus aureus [11],Active
same,Activity,Staphylococcus aureus [12],Active
same,Activity,Staphylococcus aureus [13],inactive
same,Activity,[14],Non-toxic
